Reference: article PMC10401071 (Cancer Discovery, 2023)
Where two headings read alike, the source gives them in different places.

Assays:
[1] = format: in vivo, human
Summary of the method: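 Adults with advanced solid tumours (ECOG 0–1; TP53 wild-type or unknown) received oral test compound on day 1 of 21-day cycles or days 1 and 8 of 28-day cycles, until progression or unacceptable toxicity. Antiemetic prophylaxis followed guidelines. AE incidence and severity were graded per NCI CTCAE v5.0 and summarised descriptively.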

[2] = Phase Ia dose escalation: dose-limiting toxicities; format: in vivo, human; conditions: for maximum tolerated dose (MTD): based on DLTs during cycle 1 and BLRM
Summary of the method: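 Escalating oral doses, day 1 q21d (10–80 mg) or days 1 and 8 q28d (5–60 mg). DLTs were counted over cycle 1 (21 or 28 days). The MTD was the highest dose with <25% risk of true DLT rate ≥33%, estimated by BLRM with overdose control. The RDE came from a supplementary BLRM on haematologic AEs of interest over the whole treatment period.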

Cc1c(C(=O)O)ccc2c3n(nc12)[C@@H]1[C@H](C3)N(CC2CC2)[C@@]2(C(=O)Nc3cc(Cl)ccc32)[C@H]1c1cccc(Cl)c1F [brigimadlin]
TRAE Increased aspartate aminotransferase, Grade ≥3 ([1]; D1D8q4w (n = 25)): 0 n (%) | TRAE Nausea, All grades ([1]; D1D8q4w (n = 25)): 19 (76.0) n (%) | TRAE Nausea, Grade ≥3 ([1]; D1D8q4w (n = 25)): 0 n (%) | TRAE Neutropenia, All grades ([1]; D1D8q4w (n = 25)): 6 (24.0) n (%) | TRAE Neutropenia, Grade ≥3 ([1]; D1D8q4w (n = 25)): 5 (20.0) n (%) | TRAE Thrombocytopenia, Grade ≥3 ([1]; D1D8q4w (n = 25)): 5 (20.0) n (%) | TRAE Vomiting, All grades ([1]; D1D8q4w (n = 25)): 15 (60.0) n (%) | TRAE Vomiting, Grade ≥3 ([1]; D1D8q4w (n = 25)): 1 (4.0) n (%) | patients with nausea leading to dose reduction ([1]; D1q3w): three | patients with thrombocytopenia leading to dose reduction ([1]; D1q3w): four | serious AE neutropenia ([1]; D1q3w): three | serious AE thrombocytopenia ([1]; D1q3w): three | Any AE ([1]; D1q3w (n = 29)): 29 (100.0) n (%) | Any AE (any cause) leading to study drug discontinuation ([1]; D1q3w (n = 29)): 2 (6.9) n (%) | Any AE (any cause) leading to study drug dose reduction ([1]; D1q3w (n = 29)): 11 (37.9) n (%) | Any TRAE ([1]; D1q3w (n = 29)): 27 (93.1) n (%) | Any grade ≥3 AE ([1]; D1q3w (n = 29)): 21 (72.4) n (%) | Any grade ≥3 TRAE ([1]; D1q3w (n = 29)): 17 (58.6) n (%) | Serious AEs (any cause) ([1]; D1q3w (n = 29)): 9 (31.0) n (%) | TRAE Alopecia, All grades ([1]; D1q3w (n = 29)): 6 (20.7) n (%) | TRAE Alopecia, Grade ≥3 ([1]; D1q3w (n = 29)): 0 n (%) | TRAE Anemia, All grades ([1]; D1q3w (n = 29)): 12 (41.4) n (%) | TRAE Anemia, Grade ≥3 ([1]; D1q3w (n = 29)): 3 (10.3) n (%) | TRAE Decreased appetite, All grades ([1]; D1q3w (n = 29)): 10 (34.5) n (%) | TRAE Decreased appetite, Grade ≥3 ([1]; D1q3w (n = 29)): 0 n (%) | TRAE Decreased lymphocyte count, All grades ([1]; D1q3w (n = 29)): 5 (17.2) n (%) | TRAE Decreased lymphocyte count, Grade ≥3 ([1]; D1q3w (n = 29)): 3 (10.3) n (%) | TRAE Decreased weight, All grades ([1]; D1q3w (n = 29)): 3 (10.3) n (%) | TRAE Decreased weight, Grade ≥3 ([1]; D1q3w (n = 29)): 0 n (%) | TRAE Decreased white blood cell count, All grades ([1]; D1q3w (n = 29)): 9 (31.0) n (%) | TRAE Decreased white blood cell count, Grade ≥3 ([1]; D1q3w (n = 29)): 5 (17.2) n (%) | TRAE Diarrhea, All grades ([1]; D1q3w (n = 29)): 8 (27.6) n (%) | TRAE Diarrhea, Grade ≥3 ([1]; D1q3w (n = 29)): 0 n (%) | TRAE Dysgeusia, All grades ([1]; D1q3w (n = 29)): 5 (17.2) n (%) | TRAE Dysgeusia, Grade ≥3 ([1]; D1q3w (n = 29)): 0 n (%) | TRAE Fatigue, All grades ([1]; D1q3w (n = 29)): 15 (51.7) n (%) | TRAE Fatigue, Grade ≥3 ([1]; D1q3w (n = 29)): 1 (3.4) n (%) | TRAE Gastroesophageal reflux disease, All grades ([1]; D1q3w (n = 29)): 2 (6.9) n (%) | TRAE Gastroesophageal reflux disease, Grade ≥3 ([1]; D1q3w (n = 29)): 0 n (%) | TRAE Increased alanine aminotransferase, All grades ([1]; D1q3w (n = 29)): 3 (10.3) n (%) | TRAE Increased alanine aminotransferase, Grade ≥3 ([1]; D1q3w (n = 29)): 0 n (%) | TRAE Increased aspartate aminotransferase, All grades ([1]; D1q3w (n = 29)): 4 (13.8) n (%) | TRAE Increased aspartate aminotransferase, Grade ≥3 ([1]; D1q3w (n = 29)): 0 n (%) | TRAE Nausea, All grades ([1]; D1q3w (n = 29)): 21 (72.4) n (%) | TRAE Nausea, Grade ≥3 ([1]; D1q3w (n = 29)): 4 (13.8) n (%) | TRAE Neutropenia, Grade ≥3 ([1]; D1q3w (n = 29)): 8 (27.6) n (%) | TRAE Thrombocytopenia, All grades ([1]; D1q3w (n = 29)): 15 (51.7) n (%) | TRAE Thrombocytopenia, Grade ≥3 ([1]; D1q3w (n = 29)): 9 (31.0) n (%) | TRAE Vomiting, All grades ([1]; D1q3w (n = 29)): 13 (44.8) n (%) | TRAE Vomiting, Grade ≥3 ([1]; D1q3w (n = 29)): 0 n (%) | TRAE neutropenia grade 3 ([1]; all 54 patients): 9.3% | TRAE neutropenia grade 4 ([1]; all 54 patients): 14.8% | TRAE thrombocytopenia grade 3 ([1]; all 54 patients): 13.0% | TRAE thrombocytopenia grade 4 ([1]; all 54 patients): 13.0% | grade ≥3 TRAE neutropenia ([1]; all 54 patients): 24.1% | grade ≥3 TRAE thrombocytopenia ([1]; all 54 patients): 25.9% | patients with a grade ≥3 AE ([1]; all 54 patients): 61.1% | patients with a serious AE ([1]; all 54 patients): 33.3% | patients with grade ≥3 TRAEs ([1]; all 54 patients): 46.3% | patients with investigator-reported TRAEs ([1]; all 54 patients): 92.6% | TRAE nausea ([1]; all 54 patients, all grades): 74.1% | TRAE vomiting ([1]; all 54 patients, all grades): 51.9% | treatment discontinuation due to a hematologic TRAE ([1]; both treatment arms): no patient discontinued treatment with brigimadlin due to a hematologic TRAE | treatment discontinuation due to a DLT in cycle 1 ([2]; D1D8q4w arm): no patient discontinued treatment due to a DLT in cycle 1 | patients with DLTs during the MTD evaluation period (cycle 1) ([2]; D1D8q4w arm, 5 to 60 mg): Three | maximum tolerated dose (MTD) ([2]; D1D8q4w): 45 mg | treatment discontinuation due to a DLT in cycle 1 ([2]; D1q3w arm): No patient discontinued treatment due to a DLT in cycle 1 | patients with DLTs during the MTD evaluation period (cycle 1) ([2]; D1q3w arm, 10 to 80 mg): Five | maximum tolerated dose (MTD) ([2]; D1q3w): 60 mg | patients with DLTs after the MTD evaluation period ([2]; both arms): Seven | recommended dose for expansion (RDE) for phase Ib ([2]; q3w, supplementary BLRM analysis of AEs of interest over entire treatment period): 45 mg
